Screens as filed in PubChem BioAssay.
IMP-1 inh: IMP-1 metallo-beta-lactamase inhibitors, primary screen, biochemical, epi-absorbance readout, Pseudomonas aeruginosa enzyme; inhibition, % at 5.6 µM; metallo-beta-lactamase IMP-1 (Pseudomonas aeruginosa); purified IMP-1, nitrocefin hydrolysis, epi-absorbance fluorescence; 0.45% of 290,000 active; AID 1556, 2009;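 active = inhibition above the mean plus 3 SD of all compounds in the same screening run, cut at about 4.5% in these data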;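 note: 0% = IMP-1 with DMSO and 100% = DMSO wells lacking enzyme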
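System: purified IMP-1 / Input: IMP-1 dispensed at 0.2 nM / Medium: 50 mM HEPES pH 7.1, 50 µM ZnSO4, 0.05% Brij 35 / Timing: 15 min enzyme–compound preincubation, then 25 min nitrocefin reaction, 25 °C / Technique: plate fluorescence quenching by hydrolysis product, ex 480/em 530 nm / Repeats: singlicate testing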
VIM-2 inhibitor: VIM-2 metallo-beta-lactamase inhibitors, primary screen, biochemical, epi-absorbance readout, Pseudomonas aeruginosa enzyme; purified VIM-2, nitrocefin hydrolysis, epi-absorbance fluorescence; 0.89% of 290,000 active; AID 1527, 2009; inhibition, % at 5.6 µM;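 active = inhibition above the mean of all tested compounds plus 3 SD, cutoff set per screening run, cut at about 7.5% in these data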;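 note: red hydrolysis product quenches plate fluorescence so inhibitors raise well fluorescence; 0% = enzyme with DMSO and 100% = DMSO without enzyme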
Mot1-301 SUMO: yeast Mot1-301 growth rescue at high temperature, primary screen, SUMOylation pathway inhibitor project, S. cerevisiae, ATP luminescence, 38.5C | growth rescue, % at 18.8 µM | 1% of 320,000 active | S. cerevisiae Mot1-301 growth rescue; percent above DMSO median, 100 means doubled;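 active = every valid replicate shows activation above 250% relative to neutral control wells; inactive = the rest, any valid replicate at or below 250%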;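 note: OY570 slx delta 5 strain wells were the positive control but not used for scaling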
FID counter: compounds displacing fluorescent DNA intercalator, primary screen, artefact control for HCV NS3 helicase inhibitor project, biochemical, FID fluorescence; DNA fluorescent intercalator displacement; AID 1845, 2009; 0.17% of 290,000 active; inhibition, % at 7.9 µM; in the data active = inhibition above about 37%;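 note: 0% = vehicle and 100% = reference compound; higher means more ethidium bromide displaced from hairpin DNA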
NALP1 inh: NALP1 inflammasome inhibitors in reconstituted yeast, colorimetric, S. cerevisiae, triplicate retest; S. cerevisiae NALP1/ASC/caspase-1 growth, X-gal OD620, 72 h; 0.61% of 280,000 active; inhibition, % at 10 µM; in the data active = inhibition mostly above about 24%, no sharp cut-off; inactive = mostly below about 32%
UBC9 SUMO inh: inhibitors of in vitro SUMOylation cascade, primary screen, biochemical, HTRF, uHTS. HTRF SUMOylation assay, SAE1/SAE2 + UBC9. inhibition, % at 35 µM. 0.36% of 290,000 active; in the data active = inhibition above about 50%, passing the limit was not always enough
Target sequence (P63279 whole entry, looked up): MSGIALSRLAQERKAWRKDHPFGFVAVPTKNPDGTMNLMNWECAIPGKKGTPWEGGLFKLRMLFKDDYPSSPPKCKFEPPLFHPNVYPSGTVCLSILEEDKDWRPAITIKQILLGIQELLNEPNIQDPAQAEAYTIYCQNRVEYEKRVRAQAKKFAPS
VIM-2 inh confirm: P. aeruginosa VIM-2 enzyme inhibition – biochemical, epi-absorbance, HTS, confirmation | shares compounds with IMP-1 inh | purified VIM-2 enzyme, nitrocefin absorbance | inhibition, % at 5.6 µM | 73% of 200 active; in the data active = inhibition above about 8%;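 note: 0% = enzyme with vehicle and 100% = no enzyme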
TEM-1 counter: Serine beta-lactamase TEM-1 inhibition, biochemical epi-absorbance counter-screen for IMP-1/VIM-2 inhibitor program. TEM-1 beta-lactamase, nitrocefin absorbance inhibition. shares compounds with IMP-1 inh. inhibition, % at 5.6 µM. 50% of 200 active; in the data active = inhibition above about 0.66%
Target sequence (P62593 whole entry, looked up): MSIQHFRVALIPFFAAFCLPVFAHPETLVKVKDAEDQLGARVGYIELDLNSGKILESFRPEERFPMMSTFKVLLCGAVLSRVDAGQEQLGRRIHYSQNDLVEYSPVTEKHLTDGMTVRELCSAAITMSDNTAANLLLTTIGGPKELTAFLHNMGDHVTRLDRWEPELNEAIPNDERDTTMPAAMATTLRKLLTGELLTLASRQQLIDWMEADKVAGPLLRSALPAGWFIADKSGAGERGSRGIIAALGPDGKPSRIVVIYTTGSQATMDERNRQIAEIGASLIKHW
IMP-1 inh conf: IMP-1 metallo-beta-lactamase inhibitors, confirmation, biochemical, epi-absorbance, hits shared with VIM-2 screen | shares compounds with IMP-1 inh | purified IMP-1 enzyme, absorbance substrate hydrolysis | inhibition, % at 5.6 µM | 60% of 200 active | AID 2189, 2009; in the data active = inhibition above about 4.9%;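 note: 0% = enzyme with vehicle and 100% = vehicle without enzyme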
Mot1 SUMO dose: growth restoration of Mot1-301 yeast on galactose, dose response, SUMO pathway inhibitor project, whole organism, S. cerevisiae, ATP luminescence, cherry-picked samples | 2,300 tested, under 10 active | AID 493004, 2010 | growth activity, percent, % at 42 µM | shares compounds with Mot1-301 SUMO | S. cerevisiae Mot1-301 galactose growth, 24 h; -100 = growth of slx-deleted rescue strain;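 active = Signal drops as the depositor expects, and the fitted half-maximal dose is no more than ten times the top valid tested dose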;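 note: more negative values mean stronger growth rescue toward the control strain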
Numbers without * were called inactive; . = not tested or not shown. This is a sample that favours compounds with a hit; in the whole collection about 2.9% have one here.

SMILES	IMP-1 inh	VIM-2 inhibitor	Mot1-301 SUMO	FID counter	NALP1 inh	UBC9 SUMO inh	VIM-2 inh confirm	TEM-1 counter	IMP-1 inh conf	others
O=C(CC(SCc1ccco1)c1ccc(O)cc1)c1cccs1 (centres undefined)	16*	8	600*	3	27	6	9.2*	-4	0
O=C(O)c1cc(-c2ccc(Cl)s2)nc2ccccc12	-2	-1	-14	-9	13	31	.	.	.
CCSc1ccccc1-c1nc(-c2ccncc2)no1	-1	-1	11	-31	34	-2	.	.	.
CC1CCN(C(=O)CSc2nnc(CNC(=O)COc3ccc(Cl)cc3)o2)CC1	35*	7	-20	-27	4	0	1	-1	-1
CC(C)n1cc(/C=N/Nc2ccc(Cl)c(C(=O)O)c2)c2ccccc21	35*	10*	11	-17	3	8	8.0*	-4	28*
COc1cc(CNCCN2CCOCC2)ccc1OCc1ccccc1Cl	-3	-4	453*	22	22	-16	.	.	.	Mot1 SUMO dose=0
NS(=O)(=O)c1ccc(CCNC(=O)CN2CCN(c3ccc(F)cc3)CC2)cc1	-4	0	650*	-4	18	-14	.	.	.	Mot1 SUMO dose=1
CCCCCCn1c(=O)[nH]c2nc3cc(N)ccc3nc2c1=O	16*	12*	0	4	25	19	15*	31*	13*
CCOC(=O)C1CCCCN1C(=O)/C(=C/c1ccc(OC)cc1)c1ccc(OC)c(OC)c1 (centres undefined)	.	.	-4	.	.	.	.	.	.
CCN1C(=O)c2cccc3c(N)ccc(c23)C1=O	43*	48*	-3	-5	13	27	45*	51*	35*
O=C1CCN2C=Nc3cccc4ccc1c2c34	12*	12*	-27	-1	-6	66*	32*	28*	24*
CC(=O)C(=Cc1cn(-c2ccccc2)nc1-c1ccccc1)C(C)=O	-3	-3	71	-4	-3	11	.	.	.
Cc1ccc(N2CN(CCc3ccccc3)CNC2=S)cc1	-1	-2	419*	-10	7	17	.	.	.	Mot1 SUMO dose=1
CCc1ccc(N2C(=O)CC(N3CCC(C(=O)OC)CC3)C2=O)cc1 (centres undefined)	-2	-3	491*	-10	13	24	.	.	.	Mot1 SUMO dose=-1
CC(NC(=S)NCCN1CCOCC1)C12CC3CC(CC(C3)C1)C2 (centres undefined)	-3	-3	24	13	-8	1	.	.	.
c1coc(-c2nnc3sc(Cc4cccs4)nn23)c1	-4	2	120	-11	4	49	.	.	.
Cc1ccc(CNC(=O)C2CCCN(S(=O)(=O)c3c(C)noc3/C=C/N(C)C)C2)cc1 (centres undefined)	0	1	2	-15	.	-15	.	.	.
